Results published in PubChem BioAssay AID685 (PCMD, 2007).
Screen size: about 30,000 compounds; about 80 (0.3%) were called active.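 How the source made its calls: active means mutant and wild-type yeast strains alike exhibit over 30% growth inhibition; inconclusive means a strain exceeds 50% while the second remains under 30%; inactive means the rest.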 What follows is part of a selection rich in actives, with near analogues and random picks from the rest.

Test: S. cerevisiae growth inhibition, turbidity – wild-type and eIF2Bepsilon R284H mutant, A595, cytotoxicity control for eIF2B function restoration project, primary screen (AID 685);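 further: 0% = untreated cell controls and 100% = YPD media blanks without cells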
Settings: 16 h, stronger effect = higher value, screened at 25 µM (by protocol)
How it was run: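 system = S. cerevisiae wild-type or eIF2Bepsilon-R284H mutant strain | buffer or medium = YPD medium | dosing = one dose, 25 µM compound, 0.2% DMSO | schedule = 16 h at 30 °C | measured by = A595 turbidity | evaluation = growth inhibition (%) versus cell controls and blanks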

[1] = S. cerevisiae eIF2Bepsilon-R284H mutant growth

SMILES | growth inhibition [1] [%] | growth inhibition (S. cerevisiae wild-type growth)
CS(=O)(=O)N1CCN(c2cccc(Cl)n2)CC1 | 18.9 | -6.15% (inactive)
CCC(=NC1CC(C)(C)NC(C)(C)C1)C1=C(O)CC(C)(C)CC1=O | 14.8 | 23.3% (inactive)
CCOC(=O)c1cc2c(ccn2C)n1CC(=O)N1CCC(C)CC1 | 4.55 | -20.7% (inactive)
Cc1ccc(CNC(=O)COc2ccc(S(=O)(=O)NC(C)C)cc2)cc1 | 11.6 | 20.3% (inactive)
CCOc1ccc(S(=O)(=O)NCCSc2ccccc2)cc1 | 12.5 | 10% (inactive)
Cc1ccc(N2C(=O)CC(Sc3ncn[nH]3)C2=O)cc1 (stereo unspecified) | 23.8 | 1.62% (inactive)
Cn1c(Cn2nnc3ccccc32)nnc1SCC(=O)c1ccccc1F | 16.2 | 4.07% (inactive)
Cc1ccc(-c2cc(C(=O)NCC3CCCO3)c3ccccc3n2)o1 (stereo unspecified) | -6.45 | 6.79% (inactive)
COc1ccc(NC(=O)Cn2c(=O)n(Cc3ccco3)c(=O)c3ccccc32)cc1 | -12.8 | -47.3% (inactive)
Cc1cc(=O)[nH]c(SCc2cccc(F)c2)n1 | 0 | 10.8% (inactive)
COc1ccc(O)c(C(=O)c2cnc3onc(C(C)C)c3c2)c1 | -10.5 | 8.18% (inactive)
CS(=O)(=O)Nc1ccc(C(=O)N2CCCC2)cc1 | 11.6 | 38.3% (inactive)
Nc1c(C(=O)NCc2ccccc2)sc2nc3c(cc12)C(=O)CCC3 | 0 | -16.4% (inactive)
CN=C1SC(CC(=O)Nc2ccc(C(=O)O)cc2)C(=O)N1C (stereo unspecified) | 10.3 | 13.1% (inactive)
Clc1cccc(N=C2NN=C(c3ccc4c(c3)OCCO4)CS2)c1 | 5.13 | -0.77% (inactive)
COC(=O)c1ccccc1NC(=O)CN(Cc1ccc(Cl)cc1)S(C)(=O)=O | 6.98 | 4.14% (inactive)
Cc1cccc(N(CC(=O)N2CCOCC2)S(C)(=O)=O)c1 | -23.8 | 4.83% (inactive)

SMILES | growth inhibition [1] [%] | growth inhibition (S. cerevisiae wild-type growth)
N#Cc1c(/N=C/N2CCCC2)oc(-c2ccccc2)c1-c1ccccc1 | 7.69 | -15.7% (inactive)
CCC(O)CNc1nc(-n2nc(C)cc2C)nc2sc3c(c12)CC(C)(C)OC3 (stereo unspecified) | -4.55 | 4.83% (inactive)
C=CCn1c(SCc2c(C(=O)OC)sc(N)c2C(=O)OC)nnc1-c1ccc(Cl)cc1 | 6.98 | -10.3% (inactive)
O=S1(=O)C=C(SCCN2CCCC2)c2ccccc21 | 13.5 | 27.4% (inactive)
CN1C(=O)C(CC(N)=O)N(NC(=O)c2ccc(Cl)cc2)C1=S (stereo unspecified) | 9.52 | 33.8% (inactive)
Cc1ccoc1C(=O)Nc1cccc(Oc2ccccc2)c1 | 20 | 20.3% (inactive)
O=C(O)c1cc2ccccc2c(=O)s1 | -9.52 | 17.3% (inactive)
Cc1cc(C)cc(NC(=O)C2CCN(c3nc(C)cc(C)n3)CC2)c1 | -2.94 | 5.33% (inactive)
CCCCOc1ccc(N(CC(=O)NCC2CCCO2)C(=O)CCC(=O)Nc2cc(C)ccn2)cc1 (stereo unspecified) | -6.45 | -28.3% (inactive)
CN1CCN(C(=O)Cn2c(C(F)(F)F)nc3ccccc32)CC1 | 25 | 9.62% (inactive)
CCOC(=O)C1=C(CSc2nccn2C)NC(=O)NC1c1ccc(OC)cc1 (stereo unspecified) | 5.26 | 17.1% (inactive)
CCSc1ccccc1C(=O)NCc1ccc(OC)cc1 | 10.3 | 2.69% (inactive)
COc1ccc(CN(Cc2ccco2)S(=O)(=O)c2ccc(S(=O)(=O)N3CCCC3)cc2)cc1 | -2.56 | 16.6% (inactive)
Cc1cc2nc(C)n(CCCNC(=O)Nc3ccccc3)c2cc1C | -4.76 | 26.8% (inactive)
O=C(Nc1ccc(Cl)cc1)c1cc2nc(C3CC3)cc(C(F)(F)F)n2n1 | -4.05 | 1.92% (inactive)
O=C(CSCc1ccccc1)N1CCc2ccccc21 | 9.38 | 14.7% (inactive)
